Variants at the floor of the assay were thinned out.
B1: tRNA (parent)
chain: GUUCCGUUGGCGUAAUGGUAACGCGUCUCCCUCCUAAGGAGAAGACUGCGGGUUCGAGUCCCGUACGGAACG

Variants of: B1
Assay: yeast fitness relative to wild type (ratio to wild type); higher = fitter; tRNA-Arg(CCU), competitive growth, 37 C, YPD
Summary of the method: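 A pool of Saccharomyces cerevisiae strains, each with a tRNA-Arg(CCU) gene variant at the native genomic locus, was competed in YPD at 37°C for 24 hours across six parallel replicates. The variants had been chemically synthesised at a 3% per-site mutation rate over 69 sites, and gene amplicons before and after competition were read by 100-nucleotide paired-end sequencing. Darwinian fitness relative to wild type rested on changes in genotype frequencies. Genotypes required ≥ 100 starting reads, and estimates < 0.5 were set to 0.5.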

Variant | yeast fitness
GUUCCGUUGGCGUAAUGGUAACGCGUCUCCCUCCUAUGGAGAAGACUGCGGGUUCGAGUCCUGUACGGAACG | 0.859
GUUCCGUUGGCGUAAUGGUAACGCGUCUCCCUCCUAUGGAGAAGACUGCGGGUUCGAGUCCUGUAGGGAACG | ≤ 0.5
GUUCCGUUGGCGUAAUGGUAACGCGUCUCCCUCCUAUGGAGAAGACUGCGGGUUCGAGUCCUGUACAGAACG | ≤ 0.5
GUUCCGUUGGCGUAAUGGUAACGCGUCUCCCUCCUAUGGAGAAGACUGCGGGUUCGAGUCCCGUAGGGAACG | ≤ 0.5
GUUCCGUUGGCGUAAUGGUAACGCGUCUCCCUCCUAUAGAGAAGACUGCGGGUUCGAGACCCGUACGGAACG | ≤ 0.5
GUUCCGUUGGCGUAAUGGUAACGCGUCUCCCUCCUAUGGAGAAAACUGCGGGUUCGAGUCCCGUACGGAACG | 0.602
GUUCCGUUGGCGUAAUGGUAACGCGUCUCCCUCCUAUGGAGAAAACUGCGGGUUCGAGUCCCGUACGGCACG | ≤ 0.5
GUUCCGUUGGCGUAAUGGUAACGCGUCUCCCUCCUAUGGAGAAAACUGCGGGUUCGAGUCCCGUACGGACCG | 0.614
GUUCCGUUGGCGUAAUGGUAACGCGUCUCCCUCCUAUGGAGAAAACUGCGGGUUCGAGUCCCGUACGGAGCG | ≤ 0.5
GUUCCGUUGGCGUAAUGGUAACGCGUCUCCCUCCUAUGGAGAAAACUGUGGGUUCGCGUCGCGUACGGAACG | ≤ 0.5
GUUCCGUUGGCGUAAUGGUAACGCGUCUCCCUCCUAUGGAGAAAACUGCGGGUUCGAGUCCCGUACUGAGCG | ≤ 0.5
GUUCCGUUGGCGUAAUGGUAACGCGUCUCCCUCCUAUGGAGAAAACUGCGGGUACGAGUCCGGUAGGGGACG | ≤ 0.5
GUUCCGUUGGCGUAAUGGUAACGCGUCUCCCUCCUAUGGAGAACACUGCGGGUUCGAGUCCCGUACGGAACG | 0.784
GUUCCGUUGGCGUAAUGGUAACGCGUCUCCCUCCUAUGGAGAAGACUCCGGGUUCGAGUCCCGUACGUAACG | 0.57
GUUCCGUUGGCGUAAUGGUAACGCGUCUCCCUCCUAUGGAGAAGACUCCGGGUUCGAGCCCCGUACGGAACG | 0.533
GUUCCGUUGGCGUAAUGGUAACGCGUCUCCCUCCUAUGGAGAAGACUGCAGGUUCGAGUCCCGUACGGAACG | 0.804
GUUCCGUUGGCGUAAUGGUAACGCGUCUCCCUCCUAUGGAGAAGACUGCCGGUUCGAGUCCCGUAUGGAACG | 0.593
GUUCCGUUGGCGUAAUGGUAACGCGUCUCCCUCCUAUGGAGAAGACUGCCGGUUCGAGUCCCGUACAGAACG | ≤ 0.5
GUUCCGUUGGCGUAAUGGUAACGCGUCUCCCUCCUAUGGAGAAGACUGCGAGUUCGAGUCCCGUACGGAACG | 0.57

Variant | yeast fitness
GUUCCGUUGGCGUAAUGGUAACGCGUCUCCCUCCUAUGGAGAAGACUGCGAGUUUGAGUCCCGUACGGAACG | ≤ 0.5
GUUCCGUUGGCGUAAUGGUAACGCGUCUCCCUCCUAUGGAGAAGACUGCGAGUUCGAGUCCCGUAGGGAACG | ≤ 0.5
GUUCCGUUGGCGUAAUGGUAACGCGUCUCCCUCCUAUGGAGAAGACUGCGACUUCGAGCCCCGUACGGAACG | 0.619
GUUCCGUUGGCGUAAUGGUAACGCGUCUCCCUCCUAUGGAGAAGACUGCGAGGCCGAGUCCCGUACGGAACG | ≤ 0.5
GUUCCGUUGGCGUAAUGGUAACGCGUCUCCCUCCUAUGGAGAAGACUGCGCGUUCGCGUCCCGUACGGAACG | 0.552
GUUCCGUUGGCGUAAUGGUAACGCGUCUCCCUCCUAUGGAGAAGACUGCGGAUUCGCGUACCGUACGGAACG | ≤ 0.5
GUUCCGUUGGCGUAAUGGUAACGCGUCUCCCUCCUAUGGAGAAGACUGCGGCUUCGAGUCCCGUACGGAACG | ≤ 0.5
GUUCCGUUGGCGUAAUGGUAACGCGUCUCCCUCCUAUGGAGAAGACUGCGGGUUCAAGUCCCGUCCGGAACG | 0.5
GUUCCGUUGGCGUAAUGGUAACGCGUCUCCCUCCUAUGGAGAAGACUGCGGGUUCCUGUCCCGUACGGAACG | ≤ 0.5
GUUCCGUUGGCGUAAUGGUAACGCGUCUCCCUCCUAUGGAGAAGACUGCGGGUUCGAAUCCCGUACGAAACG | 0.588
GUUCCGUUGGCGUAAUGGUAACGCGUCUCCCUCCUAUGGAGAAGACUGCGGGUUCGACUCCCGUACGGAACG | 0.789
GUUCCGUUGGCGUAAUGGUAACGCGUCUCCCUCCUAUGGAGAAGACUGCGGGUUCGAGUCCCGUACCGAACG | 0.619
GUUCCGUUGGCGUAAUGGUAACGCGUCUCCCUCCUAUGGAGAAGACUGCGGGUUCGAGUCCCGUACGAAACG | 0.736
GUUCCGUUGGCGUAAUGGUAACGCGUCUCCCUCCUAUGGAGAAGACAGCGGGUUCGAGUCCUGUACGGAACG | 0.531
GUUCCGUUGGCGUAAUGGUAACGCGUCUCCCUCCUAUGGAGAAGACCGCGCGUUCGAGUCCCCUACGGAACG | 0.507
GUUCCGUUGGCGUAAUGGUAACGCGUCUCCCUCCUAUGGAGAAGACCGCGGGGUCGAGUCCCGUACGGUACG | ≤ 0.5
GUUCCGUUGGCGUAAUGGUAACGCGUCUCCCUCCUAUGGAGAAGACCGCGGGGUCGAGUCCUGUACGGAACG | ≤ 0.5
GUUCCGUUGGCGUAAUGGUAACGCGUCUCCCUCCUAUGGAGAAGACGGCGGGUUCGCGUCCCGUACGGAACG | ≤ 0.5
